# In ChEMBL document CHEMBL3286225, “Novel carboline derivatives as potent antifungal lead compounds: design, synthesis, and biological evaluation” (ACS Med Chem Lett, 2014):
# Calls of active or inactive are those of the source. No cut-off for these calls is given here.
# How the values were obtained:
# Cytochrome P450 3A4 [1] = target: T1, Cytochrome P450 3A4 (Homo sapiens, UniProt P08684); test: Inhibition of CYP3A4 in human liver microsomes assessed as testosterone conversion to 6-hydroxy testosterone preincubated for 10 mins followed by NADPH addition measured after 15 mins by LC-MS/MS analysis; type: ADME
# CYP3A4 [2] = target: T2, CYP3A4 (Homo sapiens, UniProt P08684); test: Inhibition of CYP3A4 in human liver microsomes assessed as testosterone conversion to 6-hydroxy testosterone at 25 uM preincubated for 10 mins followed by NADPH addition measured after 15 mins by LC-MS/MS analysis relative to control; type: ADME; conditions: probe testosterone
# Candida albicans [3] = test: Inhibition of biofilm formation of fluconazole-sensitive Candida albicans SC5314 at 64 ug/ml after 48 hrs by XTT assay relative to control; type: functional; conditions: SC5314, 48 h
# How it was run: (§1)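 Biofilm formation by C. albicans SC5314 or 103 in presence of 2–64 μg/mL drug (fluconazole 64 μg/mL reference); quantified by XTT reduction as % of blank control; mean ± standard deviation of three independent experiments, ANOVA and Student t test.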
# WI-38 = test: Cytotoxicity against human WI38 cells by MTT assay; type: cell-based
# Candida albicans [4] = test: Antifungal activity against fluconazole-resistant Candida albicans 100 after 24 hrs by serial dilution method in presence of fluconazole; type: functional
# How it was run: (§2)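 Tested in combination with fluconazole against each fluconazole-resistant C. albicans strain. Interaction was scored by fractional inhibitory concentration index (FICI): synergy at FICI ≤ 0.5, indifference at 0.5 < FICI ≤ 4, antagonism at FICI > 4.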
# Candida albicans [5] = test: Inhibition of hyphal growth of fluconazole-sensitive Candida albicans SC5314 assessed as appearance of unicellular budding yeast form at 4 to 8 ug/ml after 16 hrs by light microscopic analysis; type: functional, organism-based
# How it was run: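 C. albicans SC5314 was grown in RPMI 1640 at 37 °C for 16 h, without compound or with 2–8 μg/mL. A fluconazole 8 μg/mL control was included. Cell morphology (hyphae, pseudohyphae, budding yeast) was then scored by microscopy.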
# Cytochrome P450 2C9 = Cytochrome P450 2C9 (Homo sapiens, UniProt P11712); test: Inhibition of CYP2C9 in human liver microsomes assessed as tolbutamide conversion to 4-hydroxy tolbutamide preincubated for 10 mins followed by NADPH addition measured after 15 mins by LC-MS/MS analysis; type: ADME
# CYP3A4 [6] = target: T2, CYP3A4; test: Inhibition of CYP3A4 in human liver microsomes assessed as midazolam conversion to 1'-hydroxy midazolam at 2.5 uM preincubated for 10 mins followed by NADPH addition measured after 15 mins by LC-MS/MS analysis relative to control; type: ADME; conditions: probe midazolam
# Candida albicans [7] = test: Antifungal activity against fluconazole-sensitive Candida albicans SC5314 assessed as abnormal vacuole shape at 8 ug/ml after 8 hrs by TEM analysis; type: functional, organism-based
# How it was run: (§3)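 Transmission electron microscopy of C. albicans SC5314 cells exposed to 8 μg/mL for 8 h. Untreated cells and cells given fluconazole 8 μg/mL for 8 h served as controls. Cell wall layers, cytoplasmic density and vacuole shape were compared by eye.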
# Candida albicans [8] = test: Antifungal activity against fluconazole-sensitive Candida albicans SC5314 assessed as change in sterol composition at 8 ug/ml after 24 hrs by GC-MS analysis (reference value: 8.5%); type: functional
# How it was run: (§4)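 C. albicans SC5314 exposed to 8 μg/mL for 24 h, sterols analysed by GC-MS with cholesterol internal standard; each sterol expressed as % of total sterol fraction versus no-drug control; average of three independent experiments.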
# Candida albicans [9] = test: Antifungal activity against fluconazole-sensitive Candida albicans SC5314 after 24 hrs by serial dilution method; type: functional; conditions: SC5314, 24 h
# Candida albicans [10] = test: Antifungal activity against fluconazole-sensitive Candida albicans SC5314 assessed as change in ergosterol composition at 8 ug/ml after 24 hrs by GC-MS analysis (reference value: 90%); type: functional; how it was run: as §4
# Nannizzia gypsea = test: Antifungal activity against Microsporum gypseum Cmccfmza after 7 days by serial dilution method; type: functional; conditions: 168 h
# Cytochrome P450 3A4 [11] = target: T1, Cytochrome P450 3A4; test: Inhibition of CYP3A4 in human liver microsomes assessed as midazolam conversion to 1'-hydroxy midazolam preincubated for 10 mins followed by NADPH addition measured after 15 mins by LC-MS/MS analysis; type: ADME
# Candida albicans [12] = test: Inhibition of biofilm formation of fluconazole-resistant Candida albicans 103 after 48 hrs by XTT assay; type: functional, organism-based; how it was run: as §1
# CYP2C9 = CYP2C9 (Homo sapiens, UniProt P11712); test: Inhibition of CYP2C9 in human liver microsomes assessed as tolbutamide conversion to 4-hydroxy tolbutamide at 0.25 uM preincubated for 10 mins followed by NADPH addition measured after 15 mins by LC-MS/MS analysis relative to control; type: ADME; conditions: probe tolbutamide
# Candida albicans [13] = test: Antifungal activity against fluconazole-sensitive Candida albicans SC5314 assessed as change in eburicol composition at 8 ug/ml after 24 hrs by GC-MS analysis relative to control; type: functional; how it was run: as §4
# Candida albicans [14] = test: Antifungal activity against fluconazole-sensitive Candida albicans SC5314 assessed as thickening of middle sphere of cell wall at 8 ug/ml after 8 hrs by TEM analysis; type: functional, organism-based; how it was run: as §3
# Candida albicans [15] = test: Antifungal activity against fluconazole-resistant Candida albicans 07109 after 24 hrs by serial dilution method in presence of fluconazole; type: functional; how it was run: as §2
# Candida albicans [16] = test: Antifungal activity against fluconazole-resistant Candida albicans 07109 after 24 hrs by serial dilution method; type: functional; conditions: Candida albicans, 07109, 24 h
# Candida albicans [17] = test: Fungicidal activity against fluconazole-sensitive Candida albicans SC5314 after 12 to 48 hrs; type: functional, organism-based
# How it was run: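 Time-kill assay starting from 10^5 CFU/mL C. albicans SC5314. Test concentrations ranged from 2–32 μg/mL. Untreated and fluconazole 32 μg/mL controls were included. Viable counts (CFU/mL) were taken at 0, 12, 24 and 48 h of incubation.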
# Candida albicans [18] = test: Antifungal activity against fluconazole-sensitive Candida albicans SC5314 assessed as change in obtusifoliol composition at 8 ug/ml after 24 hrs by GC-MS analysis relative to control; type: functional; how it was run: as §4
# Candida albicans [19] = test: Inhibition of biofilm formation of fluconazole-resistant Candida albicans 103 at 32 ug/ml after 48 hrs by XTT assay; type: functional; conditions: Candida albicans, 103, 48 h; how it was run: as §1
# Candida albicans [20] = test: Antifungal activity against fluconazole-sensitive Candida albicans SC5314 assessed as thinning of outer sphere of cell wall at 8 ug/ml after 8 hrs by TEM analysis; type: functional, organism-based; how it was run: as §3
# Candida albicans [21] = test: Antifungal activity against fluconazole-resistant Candida albicans 100 after 24 hrs by serial dilution method; type: functional; conditions: Candida albicans, 100, 24 h
# Candida tropicalis = test: Antifungal activity against Candida tropicalis after 7 days by serial dilution method; type: functional; conditions: 168 h
# Candida albicans [22] = test: Fungicidal activity against fluconazole-sensitive Candida albicans SC5314 assessed as reduction in fungi density after 24 hrs; type: functional, organism-based
# How it was run: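 Time-kill: C. albicans (SC5314 or 103) inoculated at 10^5 CFU/mL, untreated or with drug (2–32 μg/mL; fluconazole 32 μg/mL reference); CFU/mL counted after 0, 12, 24 and 48 h.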
# Cryptococcus neoformans = test: Antifungal activity against Cryptococcus neoformans 32609 after 72 hrs by serial dilution method; type: functional; conditions: Cryptococcus neoformans, 32609, 72 h
# Candida albicans [23] = test: Antifungal activity against fluconazole-sensitive Candida albicans SC5314 assessed as cell membrane damage at 8 ug/ml after 8 hrs by TEM analysis; type: functional, organism-based
# How it was run: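 Transmission electron microscopy of C. albicans SC5314 cells exposed to 8 μg/mL drug for 8 h; untreated cells as reference; cell wall, membrane, cytoplasm and vacuole morphology inspected.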
# T1 sequence (P08684 whole entry): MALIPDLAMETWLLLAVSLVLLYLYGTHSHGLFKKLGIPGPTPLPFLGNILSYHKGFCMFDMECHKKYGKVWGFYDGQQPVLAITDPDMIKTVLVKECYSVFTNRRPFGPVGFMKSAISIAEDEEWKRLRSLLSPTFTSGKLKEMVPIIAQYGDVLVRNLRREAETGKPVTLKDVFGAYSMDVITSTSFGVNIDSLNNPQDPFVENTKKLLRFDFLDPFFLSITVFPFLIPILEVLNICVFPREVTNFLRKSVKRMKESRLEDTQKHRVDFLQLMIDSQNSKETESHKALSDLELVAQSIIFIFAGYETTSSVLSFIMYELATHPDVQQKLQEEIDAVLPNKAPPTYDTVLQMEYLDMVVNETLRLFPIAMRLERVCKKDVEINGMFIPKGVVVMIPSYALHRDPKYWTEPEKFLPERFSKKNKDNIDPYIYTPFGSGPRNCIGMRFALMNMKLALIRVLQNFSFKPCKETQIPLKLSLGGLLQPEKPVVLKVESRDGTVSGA
# T2 sequence (P08684 whole entry): as above
# Chain of CYP2C9 (P11712 whole entry): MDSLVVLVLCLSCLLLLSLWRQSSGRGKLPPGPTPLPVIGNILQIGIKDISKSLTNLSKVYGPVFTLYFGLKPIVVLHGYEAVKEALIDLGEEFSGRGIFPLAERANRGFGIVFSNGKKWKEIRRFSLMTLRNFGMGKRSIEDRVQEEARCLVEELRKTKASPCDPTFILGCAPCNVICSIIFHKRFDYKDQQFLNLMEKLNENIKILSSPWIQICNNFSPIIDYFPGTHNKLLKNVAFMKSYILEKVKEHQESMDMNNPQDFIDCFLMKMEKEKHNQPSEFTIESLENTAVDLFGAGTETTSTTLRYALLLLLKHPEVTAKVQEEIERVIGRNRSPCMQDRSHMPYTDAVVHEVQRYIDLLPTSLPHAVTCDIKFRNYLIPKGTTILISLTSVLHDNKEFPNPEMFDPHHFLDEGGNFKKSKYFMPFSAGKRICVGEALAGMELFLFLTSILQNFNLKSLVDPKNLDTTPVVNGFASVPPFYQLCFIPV
# Chain of Cytochrome P450 2C9 (P11712 whole entry): as above
smiles,measurement,setting,value
Fc1ccc2c(c1)c1c(n2CCCOc2ccc(Cl)cc2)CCNC1,IC50,Cytochrome P450 3A4 [1],25 µM
same,"inhibition at 0.25 h, 25 µM",CYP3A4 [2],-35%
same,inhibition at 64 µg/mL,Candida albicans [3],> 80%
same,IC50,WI-38,> 40 µg/mL
same,fractional inhibitory concentration index (FICI),Candida albicans [4],0.252
same,growth inhibition (GI),Candida albicans [5],Active
same,IC50,Cytochrome P450 2C9,> 25 µM
same,"inhibition at 0.25 h, 2.5 µM",CYP3A4 [6],-10%
same,Activity,Candida albicans [7],Active
same,Activity,Candida albicans [8],31.5%
same,MIC80,Candida albicans [9],2 µg/mL
same,Activity,Candida albicans [10],40.2%
same,MIC80,Nannizzia gypsea,1 µg/mL
same,IC50,Cytochrome P450 3A4 [11],50 µM
same,inhibition,Candida albicans [12],Dose-dependent effect
same,"inhibition at 0.25 h, 0.25 µM",CYP2C9,-2%
same,Activity,Candida albicans [13],12.4%
same,Activity,Candida albicans [14],Active
same,fractional inhibitory concentration index (FICI),Candida albicans [15],0.252
same,MIC80,Candida albicans [16],4 µg/mL
same,Activity,Candida albicans [17],Dose-dependent effect
same,Activity,Candida albicans [18],3.7%
same,inhibition at 32 µg/mL,Candida albicans [19],> 75%
same,Activity,Candida albicans [20],Active
same,MIC80,Candida albicans [21],4 µg/mL
same,MIC80,Candida tropicalis,4 µg/mL
same,Activity,Candida albicans [22],Active
same,MIC80,Cryptococcus neoformans,1 µg/mL
same,Activity,Candida albicans [23],inactive
